# Compound activity (PubChem)
# Compounds with a hit are over-represented: about 1.7% of the library has one in this group of screens.
# CAL PDZ FP-1: blocks peptide binding to human CAL PDZ domain. inhibition, % at 20 µM. Q9HD26. 330,000 compounds, 0.02% hits. AID 504414. purified CAL PDZ, TMR-peptide fluorescence polarization, 1 h;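 active means highest replicate inhibition of at least 40%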;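 further: plate controls were DMSO neutral control wells for no effect and unlabeled competitor peptide control wells for full effect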
#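 Read-out basis: mP drop reported as inhibition | Assay system: Tagged CAL PDZ protein CerCALP, purified | Benchmarks: Unlabelled peptide for full inhibition, DMSO wells as neutral | Schedule: 1 h incubation at room temperature before polarization reading | Buffer or medium: Sodium phosphate/NaCl buffer pH 7.4 with TCEP, IgG, Thesit | Doses: Single point, 20 µM | Measured by: Fluorescence polarization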
# ARNT TACC3 PPI: disrupts binding between human ARNT and TACC3; Q9Y6A5; AlphaScreen His-ARNT PAS-B/GST-TACC3 binding, luminescence; TACC3 fragment carries E629A point mutation; inhibition, % at 9.99 µM; 390,000 compounds, 0.66% hits; AID 623870;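 active means mean inhibition of replicates at least 50% and at least half of replicates each reaching 50%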;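 further: 0% = complete ARNT plus TACC3 wells and 100% = ARNT alone without TACC3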
# CFTR F508del cor: correctors of CFTR F508del function in bronchial epithelial cells; CFBE cells, YFP halide quenching; stimulated with forskolin plus potentiator P3; % fluorescence drop versus neutral controls; activity (quench increase), % at 7.58 µM; 350,000 compounds, 0.36% hits;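 active means mean added fluorescence quench of at least 8% versus neutral control, with both replicates also reaching 8%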;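 further: cells transiently co-express mutant CFTR-F508del with the halide-sensitive YFP; corrector assay measuring rescue of mutant channel to the surface after 24 h compound exposure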
# PGC1a acetyl inh: lowers PGC1a acetylation signal in U2OS cells; AlphaScreen anti-acetyl-lysine; with virally co-expressed GCN5 acetyltransferase; inhibition, % at 15.6 µM; 350,000 compounds, 0.17% hits;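 active means every replicate shows inhibition of at least 40%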;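 further: 0% = neutral control wells and 100% = positive control wells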
# CAL PDZ FP-2: blocks peptide binding to the human CAL PDZ domain | AID 602252 | Q9HD26 | 300,000 compounds, 0.92% hits | inhibition, % at 24.9 µM | purified CAL PDZ, TMR-peptide fluorescence polarization, 1 h;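 active means mean inhibition of at least 30% with at least half of replicates also reaching 30%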;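 further: 0% = DMSO neutral control and 100% = excess unlabeled competitor peptide PRC23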
# miR122 inh: blocks miR-122 activity in Huh7 sensor cells; 340,000 compounds, 0.3% hits; Huh7 miR-122 Renilla luciferase sensor, 48 h; neutral wells = 0, positive control = 100; activation (reporter increase), % at 12.5 µM;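 active means mean replicate activation score at least 90 and every replicate individually at or above 90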;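 further: higher luciferase means less miR-122 activity so hits act as miR-122 inhibitors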
# * = called active by the depositor; ? = inconclusive; / = not tested or not shown; ! = a repeat was not active; [ ] = another dose, or the depositor's remark.
SMILES,CAL PDZ FP-1,ARNT TACC3 PPI,CFTR F508del cor,PGC1a acetyl inh,CAL PDZ FP-2,miR122 inh
C[C@H](CO)N1C[C@H](C)[C@H](CN(C)C(=O)NC2CCCCC2)Oc2cc(C#Cc3ccc(F)cc3)ccc2S1(=O)=O,/,7,8.2*,?,/,-16[16.7 µM]
CCOC(=O)c1ccc(Nc2sc(C(=O)c3cccc([N+](=O)[O-])c3)c(N)c2C#N)cc1,1,3,12*,/,-2,/
O=C(Nc1nnc(C2=COCCO2)o1)c1ccc(F)cc1,-2,50*,3,/,-2,-4
O=C(Nc1ccc2c(c1)OCO2)N[C@H]1CC[C@H](CC(=O)N2CCN(c3ccccc3)CC2)O[C@@H]1CO,/,-7,1,6,/,/
CN(C)S(=O)(=O)Oc1ccc(C(=O)Nc2cccc(C(F)(F)F)c2)cc1,0,-4,-4,/,38*,/
C[C@H]1CN([C@@H](C)CO)C(=O)c2cccc(NC(=O)C3CCCCC3)c2O[C@@H]1CN(C)C(=O)Nc1ccc2c(c1)OCO2,/,-6,-4,-1,/,-4[16.7 µM]
CC(=O)N(C)C[C@H]1Oc2ncc(C#C[C@H](C)O)cc2C(=O)N([C@H](C)CO)C[C@@H]1C,/,-6,0,-4,/,3[16.7 µM]
CN1CCN(C(=O)C[C@@H]2C[C@@H]3c4cc(NC(=O)NC5CCCC5)ccc4O[C@@H]3[C@H](CO)O2)CC1,/,-6,2,-8,/,-3[16.7 µM]
COc1ccc(-c2nsc(SCC(=O)Nc3cc(C)on3)n2)cc1,-2,-10,/,/,-5,2
Cc1ccc(CN2CCSc3ccc(C(=O)NCCCN4CCN(C)CC4)cc32)cc1,0,9,3,-3,/,/
CCCCNC(=O)c1ccc2c(=O)n(CCCOCC)c(=S)[nH]c2c1,-1,-4,/,-6,-3,2
Cc1ccc(-c2cc(=O)c3ccccc3[nH]2)cc1,-2,-5,2,4,-3,20
Cc1ccc(C(=O)Nc2nnc(-c3ccco3)o2)cc1C,-3,21,/,/,-1,/
O=C(O)c1cn[nH]c1-c1cccc([N+](=O)[O-])c1,-5,-2,1,-6,61*,/
CCNC(=S)NNC(=O)c1csc2ccccc12,-1,3,/,59*,-1,/
Cc1ccc(CN2C(=O)c3ccccc3NC2c2ccccn2)cc1 (stereo unspecified),0,4,1,-7,58*,/
CC1(Cc2ccc(Cl)cc2)C(=O)Nc2ccc(-c3cccnc3)cc21 (stereo unspecified),/,/,4,46*,/,10
C/C=C/c1ccc2c(c1)O[C@H](CN(C)S(=O)(=O)c1ccc(F)cc1)[C@H](C)CN([C@@H](C)CO)S2(=O)=O,/,1,1,-6,/,11[16.7 µM]
CCCCC(=NCCc1c(C)[nH]c2ccc(OC)cc12)C1=C(O)CC(c2ccccc2)CC1=O (stereo unspecified),-1,-2,11*,13,8,/
O=S(=O)(c1ccc2c(c1)CCCN2)N1CCCC1,0,/,-3,-2,58*,0
O=C(O)c1ccc(N/N=C/c2cc(Br)cs2)cc1,1,1,/,0,36*,6
CO[C@@H]1CN(C)C(=O)c2ccc(NS(=O)(=O)c3ccccc3)cc2OC[C@@H](C)N(Cc2ccccn2)C[C@@H]1C,/,17,3,-2,/,/
CC(Oc1ccccc1)C(=O)NCc1cccnc1 (stereo unspecified),-2,-2,/,5,-1,/
O=C(CSc1ccc2nnc(-c3ccccn3)n2n1)Nc1ccc2c(c1)OCO2,-1,51*,1,1,-8,0
COc1ccc(CCNc2nc(-c3ccncc3)cs2)cc1OC,0,4,1,0,/,7
SMILES,CAL PDZ FP-1,ARNT TACC3 PPI,CFTR F508del cor,PGC1a acetyl inh,CAL PDZ FP-2,miR122 inh
CC1CN(S(=O)(=O)c2ccc(C(=O)N3CCc4ccccc43)cc2)CC(C)O1 (stereo unspecified),-1,0,16*,1,-2,-7
Cc1cc2c(cc1S(=O)(=O)N1CCN(c3ccccc3)CC1)OCC(=O)N2,0,-4,-2,/,/,/
COc1ccccc1C(=O)NC(CCSC)C(=O)NC1CC1 (stereo unspecified),-2,/,-1,0,62*,1
C[C@H](CO)N1C[C@H](C)[C@H](CN(C)Cc2ccc(C(=O)Nc3ccccc3N)cc2)Oc2ccc(N(C)C)cc2C1=O,/,12,1,-34,/,?
Cc1ccc(Nc2nc3ccccc3n3cnnc23)cc1C,-1,5,5,-7,-13,-2
COc1ccc(Br)cc1CN(C)C(=O)C1=CC=CN2CCS(=O)(=O)N=C12,0,-1,1,4,14,/
O=C(NC1CCN(Cc2ccccc2)C1)c1cccc(S(=O)(=O)N2CCOCC2)c1 (stereo unspecified),-8,-8,1,/,-3,/
Cc1ccc(S(=O)(=O)N(CC2CO2)c2ccccc2[N+](=O)[O-])cc1 (stereo unspecified),-2,2,5,79*,4,-1
CC(C)(O)CN(C(=O)C(c1ccccc1)c1ccccc1)C1CCCCC1,0,0,4,/,31*,/
CC(C)CNC(=O)NC(=O)COC(=O)COc1ccc(Cl)cc1Cl,-1,-9,0,6,45*,-1
COc1ccc(/C=N/N2CCN(Cc3ccc(C)cc3)CC2)cc1Br,7,8,-1,2,72*,-4
Cc1cc(C)n(CC(=O)c2cccc([N+](=O)[O-])c2)n1,-1,-4,-2,0,36*,-7
CC(=O)N1CC2(C1)[C@H](c1ccc(-c3ccc(C#N)cc3)cc1)[C@H](CO)N2C(=O)C1CC1,/,/,-1,1,/,/
O=C(NCC[C@H]1CC[C@@H](NS(=O)(=O)c2ccccc2F)[C@H](CO)O1)c1ccc(F)cc1,/,/,3,10,/,7[16.7 µM]
COC(=O)C[C@H]1C=C[C@@H](C(C(=O)OC)C(=O)OC)CN1C(C)=O,-1,39,3,/,91*,-1
C[C@H](CO)N1C[C@H](C)[C@@H](CN(C)S(=O)(=O)c2ccccc2)Oc2ccc(NC(=O)CCCCCC(=O)Nc3ccccc3N)cc2C1=O,/,/,3,3,/,/
O=C(NCCCN1CCCC1=O)c1cc(S(=O)(=O)N2CCOCC2)c(Cl)cc1Cl,-1,0,17*,/,-1,1
O=C(Nc1ccccc1C(=O)N1CCN(c2ccccc2)CC1)c1ccco1,0,-4,/,-2,47*,1
COc1ccccc1C=CC(=O)C=Cc1ccccc1OC,0,-2,-10,-63,-7,/
C[C@H](CO)N1C[C@H](C)[C@@H](CN(C)Cc2ccc(Cl)c(Cl)c2)Oc2c(NS(=O)(=O)c3cccs3)cccc2C1=O,1,-7,1,-8,0,95*!
C[C@@H]1CN([C@H](C)CO)C(=O)c2cccc(N(C)C)c2O[C@@H]1CN(C)C(=O)Nc1ccccc1,/,4,0,3,/,-1[16.7 µM]
C[C@@H]1CN([C@H](C)CO)C(=O)c2cccc(NS(=O)(=O)c3ccc(Cl)cc3)c2O[C@H]1CN(C)Cc1ccc(C(=O)Nc2ccccc2N)cc1,/,/,1,0,/,/
